Assay results from ChEMBL document CHEMBL4196230, “Design, Synthesis, and Blood-Brain Barrier Transport Study of Pyrilamine Derivatives as Histone Deacetylase Inhibitors” (ACS Med Chem Lett, 2018).
Activity calls are given as the source filed them. The calls are words filed in the database; no cut-off is given here.

Tests used:
[1] = target: T1, Protein deacetylase HDAC6 (Homo sapiens) (UniProt Q9UBN7); experiment: Inhibition of recombinant human HDAC6 expressed in baculovirus infected insect cells at 30 uM using HDAC substrate 3 measured after 30 mins by fluorescence assay relative to control
T1 sequence (whole entry): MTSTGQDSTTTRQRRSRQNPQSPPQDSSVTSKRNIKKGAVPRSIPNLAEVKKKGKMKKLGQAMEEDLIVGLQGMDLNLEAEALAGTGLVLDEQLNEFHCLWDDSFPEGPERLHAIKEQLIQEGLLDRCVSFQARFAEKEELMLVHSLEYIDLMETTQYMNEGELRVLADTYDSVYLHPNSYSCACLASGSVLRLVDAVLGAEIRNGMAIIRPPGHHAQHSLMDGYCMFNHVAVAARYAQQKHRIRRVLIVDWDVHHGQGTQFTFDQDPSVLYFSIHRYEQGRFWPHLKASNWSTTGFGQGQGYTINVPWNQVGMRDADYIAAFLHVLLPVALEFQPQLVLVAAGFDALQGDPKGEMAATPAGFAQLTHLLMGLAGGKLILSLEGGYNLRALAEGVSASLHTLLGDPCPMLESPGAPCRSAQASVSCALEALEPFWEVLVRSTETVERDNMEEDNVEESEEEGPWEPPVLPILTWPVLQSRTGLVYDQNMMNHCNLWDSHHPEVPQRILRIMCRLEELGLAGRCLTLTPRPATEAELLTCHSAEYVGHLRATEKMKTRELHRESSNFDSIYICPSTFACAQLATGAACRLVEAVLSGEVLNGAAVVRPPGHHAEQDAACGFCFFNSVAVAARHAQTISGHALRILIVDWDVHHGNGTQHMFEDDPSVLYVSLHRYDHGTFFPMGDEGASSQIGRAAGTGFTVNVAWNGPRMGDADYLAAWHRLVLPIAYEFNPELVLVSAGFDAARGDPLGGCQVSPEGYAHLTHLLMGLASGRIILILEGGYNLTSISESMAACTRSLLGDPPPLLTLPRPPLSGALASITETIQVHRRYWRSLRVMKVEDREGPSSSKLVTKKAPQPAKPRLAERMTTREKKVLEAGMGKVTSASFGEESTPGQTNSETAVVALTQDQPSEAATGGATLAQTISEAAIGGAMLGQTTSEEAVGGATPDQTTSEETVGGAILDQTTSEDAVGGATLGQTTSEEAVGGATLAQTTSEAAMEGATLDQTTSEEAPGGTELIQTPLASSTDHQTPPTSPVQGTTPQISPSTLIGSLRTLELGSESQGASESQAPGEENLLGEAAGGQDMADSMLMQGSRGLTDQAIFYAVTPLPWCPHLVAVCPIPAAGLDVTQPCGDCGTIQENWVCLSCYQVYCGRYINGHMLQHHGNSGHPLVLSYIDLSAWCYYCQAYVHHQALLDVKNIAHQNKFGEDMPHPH

[2] = Substrate activity at PYSOCA in human CMEC/D3 cells assessed as transporter-mediated drug uptake clearance assessed per mg protein at 37degC; format: ADME, cell-based
Outline: (§1)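 Uptake by hCMEC/D3 cells followed over time at 37 °C or 4 °C. Clearance was calculated from the initial linear slope, expressed per mg protein. Mean ± S.E., n = 4.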

[3] = Substrate activity at PYSOCA in human CMEC/D3 cells assessed as transporter-mediated drug uptake clearance assessed per mg protein at 4degC measured up to 10 mins; format: ADME, cell-based; outline: as §1
[4] = Substrate activity at PYSOCA in human CMEC/D3 cells assessed as Vmax for transporter-mediated drug uptake assessed per mg protein measured for 2 mins at 37degC; format: ADME, cell-based
Outline: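 Uptake by hCMEC/D3 cells measured over a range of concentrations at 37 °C for 2 min. Km and Vmax were obtained by fitting to Eq. 1. Mean ± S.E., n = 4.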

[5] = Substrate activity at PYSOCA in human CMEC/D3 cells assessed as transporter-mediated drug uptake measured for 2 mins at 37degC in presence of metabolic inhibitor NaN3; format: ADME, cell-based
Outline: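 To deplete cellular ATP, hCMEC/D3 cells were pretreated with 0.1% NaN3 for 20 min. Uptake was then measured at 37 °C for 2 min. Mean ± S.E., n = 4.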

[6] = Substrate activity at PYSOCA in human CMEC/D3 cells assessed as transporter-mediated drug uptake measured for 1 min at 37degC in presence of NH4Cl under intracellular acidification condition; format: ADME, cell-based
Outline: (§2)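 hCMEC/D3 cells were pretreated in transport buffer with or without 30 mM NH4Cl. Uptake was then measured at 37 °C for 1 min with or without 30 mM NH4Cl (Control, Pre and Acute conditions). Mean ± S.E., n = 4.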

[7] = Substrate activity at PYSOCA in human CMEC/D3 cells assessed as transporter-mediated drug uptake measured for 1 min at 37degC in presence of NH4Cl under intracellular alkalization condition; format: ADME, cell-based; outline: as §2
[8] = Substrate activity at PYSOCA in human CMEC/D3 cells assessed as transporter-mediated drug uptake measured for 2 mins at 37degC in presence of diphenhydramine; format: ADME, cell-based
Outline: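 Uptake by hCMEC/D3 cells was measured at various substrate concentrations, at 37 °C for 2 min, with or without diphenhydramine (100 µM). Data were analysed by Michaelis-Menten and Lineweaver-Burk plots using nonlinear least-squares regression (Eqs. 1 and 2). Mean ± S.E., n = 4.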

[9] = Substrate activity at PYSOCA in human CMEC/D3 cells assessed as transporter-mediated drug uptake measured for 2 mins at 37degC in presence of memantine; format: ADME, cell-based
[10] = Substrate activity at PYSOCA in human CMEC/D3 cells assessed as transporter-mediated drug uptake measured for 2 mins at 37degC in presence of tramadol; format: ADME, cell-based
[11] = Substrate activity at PYSOCA in human CMEC/D3 cells assessed as transporter-mediated drug uptake measured for 2 mins at 37degC in presence of clonidine; format: ADME, cell-based
[12] = Substrate activity at PYSOCA in human CMEC/D3 cells assessed as transporter-mediated drug uptake measured for 2 mins at 37degC in presence of MPP+; format: ADME, cell-based
[13] = Substrate activity at PYSOCA in human CMEC/D3 cells assessed as transporter-mediated drug uptake measured for 2 mins at 37degC in presence of L-carnitine; format: ADME, cell-based
[14] = Substrate activity at PYSOCA in human CMEC/D3 cells assessed as transporter-mediated drug uptake measured for 2 mins at 37degC in presence of choline; format: ADME, cell-based
[15] = target: Histone deacetylase (Homo sapiens) (UniProt Q13547+O15379+Q9UBN7+Q92769+Q9UQL6+Q8WUI4+Q9BY41+Q96DB2+P56524+Q9UKV0+Q969S8); conditions: at 10 µM

- inhibition [1]: < 10%
- CL [2]: 107 µL/min
- Activity [3]: Not Active
- Vmax [4]: 5.17 nmol/min
- Activity [5]: Not Active
- Activity [6]: Active
- Activity [7]: Not Active
- Activity [8]: Not Active
- Activity [9]: Not Active
- Activity [10]: Not Active
- Activity [11]: Not Active
- Activity [12]: Active
- Activity [13]: Active
- Activity [14]: Active
- inhibition [15]: Active
SMILES: COc1ccc(CN(CCN(C)C)c2ccc(C(=O)Nc3ccccc3N)cn2)cc1
